rRNA inh HTS: reduced GFP signal of wild-type E. coli, primary screen, bacterial rRNA inhibitor project, GFP/RFP fluorescence, OD600, single point. GFP signal change (wild-type ribosome), % (test concentration not listed). E. coli WT GFP vs humanized-ribosome RFP mutants, 24 h; hits give low values; DMSO median 0, no signal -100. 350,000 compounds, 1.6% hits. AID 720706, 2013;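 active = significant combined selectivity score with lowered wild-type GFP, culture density cut under 30%, mutant RFP and density less affected; inactive = any of these conditions unmet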
PglD DTNB: C. jejuni PglD acetyltransferase inhibitors, primary screen, biochemical, DTNB colorimetric, single point; UDP-N-acetylbacillosamine N-acetyltransferase PglD (Campylobacter jejuni); purified PglD enzyme, DTNB colorimetric CoA detection; inhibition, % at 12.5 µM; 360,000 compounds, 0.098% hits; AID 602405, 2012; in the data active = inhibition above about 16%, passing the limit was not always enough
Yeast superoxide: reduction of superoxide in aged yeast, primary screen, HTS | S. cerevisiae aged cells, superoxide DHE fluorescence; hits give low values | 330,000 compounds, 0.18% hits | superoxide response (% of plate mean), % at 10 µM;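 active = superoxide response under a set limit, about three screen SD below normal, cut at about 65% in these data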;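 also: yeast aged for seven days with compound at 30 °C before DHE staining; 100% = average MFI of all compound-treated wells on the plate with controls excluded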
Mot1-301 SUMO: yeast Mot1-301 growth rescue at high temperature, primary screen, SUMOylation pathway inhibitor project, S. cerevisiae, ATP luminescence, 38.5C | S. cerevisiae Mot1-301 growth rescue; percent above DMSO median, 100 means doubled | growth rescue, % at 18.8 µM | 320,000 compounds, 1% hits;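 active = every valid replicate shows activation above 250% relative to neutral control wells; inactive = the rest, any valid replicate at or below 250%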;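 also: OY570 slx delta 5 strain wells were the positive control but not used for scaling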
Cneo AK release: Cryptococcus neoformans cell lysis inducers, primary screen, AK release luminescence, single concentration | C. neoformans lysis, adenylate kinase release luminescence, 4 h; normalised: neutral wells 0, clomiphene wells 100 | lysis activity, % at 15 µM | 360,000 compounds, 0.2% hits | AID 651654, 2012;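 active = mean lysis activity across replicates of at least 80%, whatever share of replicates individually reach that level; inactive = mean lysis activity below 80%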
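Material – Cryptococcus neoformans yeast cells · Quantity – 5 × 10^6 yeast cells/mL · Buffer or medium – YPD medium · Compound – single dose · Timing – 4 h static compound exposure, 37 °C, read 1 h post-reagent · Signal – adenylate kinase release luminescence · Read-out basis – lysis from increased AK signal · Benchmarks – Clomiphene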
Mot1 SUMO dose: growth restoration of Mot1-301 yeast on galactose, dose response, SUMO pathway inhibitor project, whole organism, S. cerevisiae, ATP luminescence, cherry-picked samples; S. cerevisiae Mot1-301 galactose growth, 24 h; -100 = growth of slx-deleted rescue strain; shares compounds with Mot1-301 SUMO; growth activity, percent, % at 42 µM; 2,300 tested, under 10 active;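 active = Signal drops as the depositor expects, and the fitted half-maximal dose is no more than ten times the top valid tested dose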;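 also: more negative values mean stronger growth rescue toward the control strain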
Active calls of the source: *; i = inactive; · = no result shown; + = active, no number; [ ] = another dose, or the depositor's remark. Sampled rows, rich in hits. Any-hit rate of the full collection: about 2.2%.

SMILES	rRNA inh HTS	PglD DTNB	Yeast superoxide	Mot1-301 SUMO	Cneo AK release	Mot1 SUMO dose
CCCNS(=O)(=O)c1ccc(CCC(=O)NCCc2ccc(OC)c(OC)c2)cc1	-7	·	97	-4	·	·
COCCNC(=O)C[C@@H]1CC[C@@H]2[C@H](COc3ccc(NC(=O)c4cnccn4)cc3C(=O)N2C)O1	0	1	·	·	-2	·
C[C@H]1CN([C@@H](C)CO)C(=O)c2cc(NC(=O)Nc3ccc4c(c3)OCO4)ccc2O[C@H]1CN(C)CC1CCCCC1	1	1	·	·	-56	·
COc1cc([C@@H]2CC=C(C(=O)O)[C@H](c3ccccc3F)N2S(=O)(=O)c2ccc(C)cc2)cc(OC)c1OC	-2	1	93	662*	-1	-1
CCCN1C(=O)c2ccc(C(=O)Nc3nccs3)cc2C1=O	4	-2	111	544*	·	1
CNC(=O)c1ccccc1NC(=O)c1c(O)c2c([nH]c1=O)CCCC2	·	2	107	522*	-7	0
Cn1c(=O)[nH]c(=O)c2c1nc(Sc1ccccc1)n2CCc1ccccc1	-3	2	126	614*	4	0
O=C1CSC(c2ccncc2)N1Cc1ccccc1 (stereo not given)	5	·	107	-15	·	·
Cc1ccc(/C=N/NC(=O)NC23CC4CC(CC(C4)C2)C3)o1	16	-5	106	743*	-2	-1
O=S(=O)(CCN1CCCCC1)Oc1ccc(Cl)cc1Cl	6	2	98	922*	1	1
CCCNC(=O)CN(c1ccc(F)cc1)S(=O)(=O)c1ccc2c(c1)OCCO2	-12	4	91	847*	1	0
Cc1sc(NC(=O)c2ccc(F)cc2)c(CN2CCCCCC2)c1C	-4	-5	107	497*	-6	1
Fc1ccc(NC(=S)N2CCOCC2)c(F)c1	3	-16	101	-19	0	·
O=C(NCCN1CCOCC1)Nc1ccc(Cl)cc1Cl	·	6	91	901*	0	1
C[C@H]1CC=CC[C@@H](c2ccccc2)NC(=O)[C@H](Cc2ccccc2)N(C)C(=O)c2ccccc2O1 (mixture of isomers)	-7	·	·	·	·	·
Cc1cccc(C(=O)NCC(=O)N2CCN(c3ccc(Cl)cc3)CC2)c1	3	3	106	368*	2	0
CC(C)(C)n1cnc2cc(NC(=O)c3ccc(Cl)cc3)ccc21	-18	1	98	562*	-9	-1
Cc1ccccc1-c1ccc2c(c1)O[C@@H](CN(C)C(=O)c1ccccn1)[C@H](C)CN([C@H](C)CO)S2(=O)=O	-3	2	·	·	-3	·
S=C(NCCc1c[nH]c2ccccc12)NC1CC1	4	14	139	401*	0	0
COC(=O)C1C2CC3c4[nH]c5cc(OC)ccc5c4CCN3CC2CC(OC2CCCCO2)C1OC (stereo not given)	-6	-1	·	·	0	·
C[C@@H]1CN([C@H](C)CO)S(=O)(=O)c2ccc(-c3cccnc3)cc2O[C@H]1CN(C)C(=O)C1CCC1	0	1	·	·	1	·
O=C(NCCNc1ccc(Cl)cc1[N+](=O)[O-])c1ccccc1F	-11	-8	102	474*	1	0
O=[N+]([O-])c1ccccc1CCc1ccccc1[N+](=O)[O-]	3	-6	·	·	0	·
O=C1NC(c2ccccc2)C(C(=O)c2cccs2)C(O)(C(F)(F)F)N1 (stereo not given)	·	·	90	374*	·	0
Cc1ccc(C(=O)N/C(=C\c2cccs2)C(=O)NCCc2c[nH]c3ccccc23)cc1	·	·	111	494*	·	0
SMILES	rRNA inh HTS	PglD DTNB	Yeast superoxide	Mot1-301 SUMO	Cneo AK release	Mot1 SUMO dose
Cc1ccnc(NC(c2cccnc2)c2ccc3cccnc3c2O)c1 (stereo not given)	-30	·	85	+	·	-1
CNC[C@@H]1Oc2ccc(NC(=O)Cn3cnnn3)cc2CC(=O)N([C@H](C)CO)C[C@@H]1C	3	-4	·	·	-1	·
O=C(Nc1cccc(F)c1)N[C@@H]1CC[C@@H](CCNS(=O)(=O)c2cccc(Cl)c2)O[C@@H]1CO	-8	-151	·	·	1	·
C[C@H](CO)N1C[C@H](C)[C@H](CN(C)C(=O)c2ccccc2)OCCCC[C@H](C)Oc2ccc(NC(=O)c3ccccc3)cc2C1=O	-4	-1	·	·	-1	·
CC(C)Sc1ccc(C(=O)Nc2ccc(F)cc2F)cn1	2	·	96	537*	·	0
C[C@H]1CN([C@@H](C)CO)C(=O)c2cc(/C=C/c3ccccc3)cnc2O[C@@H]1CN(C)Cc1cncnc1	3	1	·	·	1	·
O=C(COc1ccccc1)Nc1nccs1	3	1	119	44	-6	·
Fc1ccc(N2CCN(C3CCC(c4ccccc4)CC3)CC2)cc1 (stereo not given)	-18	0	94	-12	0	·
CC(C)C[C@H]1COc2cccc(N3CCC[C@@H]3CO)c2S(=O)(=O)N1	-20	·	·	·	·	·
COc1ccccc1OCCCn1cc(C#N)c2ccccc21	·	-12	105	832*	0	0
CN(N=Nc1ccc([N+](=O)[O-])cc1)c1ccccc1	19	1	106	71	0	·
O=c1c2ccccc2ncn1-c1cccc(Cl)c1	·	-7	122	6	-1	·
Cc1ccc(NC(=O)COc2ccccc2C(=O)NCCN(C)C)cc1	·	·	103	800*	·	1
COc1cc(C(=O)Nc2nnc(SC)s2)c([N+](=O)[O-])cc1OC	16	·	133	·	·	·
CCOc1ccc(/C=N/O)cc1	·	-6	92	2	-8	·
O=C(COC(=O)c1cc(-c2ccc(Cl)s2)nc2ccccc12)NCc1ccco1	·	·	120	174	·	·
COCCN(C(=O)CSc1nnc(-c2ccc(C)cc2)n1N)c1c(N)n(Cc2ccccc2)c(=O)[nH]c1=O	8	-6	96	516*	9	0
CN(C)CC(=O)N[C@H]1CC[C@@H](CCn2cc(CN(C)C)nn2)O[C@@H]1CO	3	-1	·	·	1	·
Fc1ccc(CN2CCN(c3ncnc4scc(-c5ccccc5)c34)CC2)cc1	-52	10	142	38	-4	·
COc1ccccc1CNc1ncnc2nc[nH]c12	0	-9	105	671*	-1	0

Compound activity: PubChem, several laboratories
